Experimental data from ChEMBL document CHEMBL1649123, “Erythromycin- and chloramphenicol-induced ribosomal assembly defects are secondary effects of protein synthesis inhibition” (2009).
Converted amounts (≈) assume the structure as drawn. The source made the active and inactive calls. The rule behind the calls is not given here.

How the values were obtained:
[1] = system: Escherichia coli; test: Inhibition of large ribosomal subunit assembly in Escherichia coli assessed as accumulation of 23S rRNA in 70S and 50S fractions at 7 ug/ml after 2 hrs by sucrose gradient fractionation at 25 degC; format: functional, organism-based
Outline: (§1)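 MG1655 grown in 2× YT at 25 or 37°C to A600 0.2, then drug added (final concentration as per line). Incubated 2 h at 25°C or 1 h at 37°C. Freeze-thaw lysis used lysozyme and DNase I. Lysate was run on a 10–25% sucrose gradient in buffer D, pH 8, for 13.5 h at 4°C. Fraction RNA was dot-blotted with 32P-labelled 16S/23S oligonucleotide probes, loading 0.2 pmol 50S-fraction 23S RNA.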

[2] = system: Escherichia coli; test: Inhibition of large ribosomal subunit assembly in Escherichia coli assessed as accumulation of 23S rRNA in 40S fraction at 7 ug/ml after 2 hrs by sucrose gradient fractionation at 25 degC; format: functional, organism-based; outline: as §1
[3] = system: Escherichia coli; test: Inhibition of small ribosomal subunit assembly in Escherichia coli assessed as accumulation of 16S rRNA at 7 ug/ml after 2 hrs by sucrose gradient fractionation at 25 degC; format: functional, organism-based; outline: as §1
[4] = system: Escherichia coli; test: Inhibition of large ribosomal subunit assembly in Escherichia coli assessed as accumulation of 23S rRNA in 70S and 50S fractions at 7 ug/ml after 1 hr by sucrose gradient fractionation at 37 degC; format: functional, organism-based; outline: as §1
[5] = system: Escherichia coli; test: Inhibition of large ribosomal subunit assembly in Escherichia coli assessed as accumulation of 23S rRNA in 40S fraction at 7 ug/ml after 1 hr by sucrose gradient fractionation at 37 degC; format: functional, organism-based; outline: as §1
[6] = system: Escherichia coli; test: Inhibition of small ribosomal subunit assembly in Escherichia coli assessed as accumulation of 16S rRNA at 7 ug/ml after 1 hr by sucrose gradient fractionation at 37 degC; format: functional, organism-based; outline: as §1
[7] = system: Escherichia coli; test: Inhibition of ribosomal subunit assembly in Escherichia coli assessed as accumulation of partially processed 23S rRNA in 30S, 40S and 50S fractions at 100 ug/ml after 1 hr by primer extension analysis at 37 degC; format: functional, organism-based
Outline: (§2)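 Ribosomes from MG1655 drug-treated in 2× YT (1 h at 37°C or 2 h at 25°C from A600 0.2) were separated on 10–25% sucrose gradients. RNA was isolated from fractions by isopropanol precipitation and guanidinium thiocyanate/silica binding. 5′ ends of 23S and 16S rRNA were mapped by reverse transcription from specific primers, alongside sequencing lanes.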

[8] = system: Escherichia coli; test: Inhibition of ribosomal subunit assembly in Escherichia coli assessed as accumulation of partially processed 23S rRNA in 30S, 40S and 50S fractions at 7 ug/ml after 1 hr by primer extension analysis at 37 degC; format: functional, organism-based; outline: as §2
[9] = system: Escherichia coli; test: Inhibition of ribosomal subunit assembly in Escherichia coli assessed as accumulation of partially processed 23S rRNA in 30S, 40S and 50S fractions at 7 ug/ml after 2 hrs by primer extension analysis at 25 degC; format: functional, organism-based; outline: as §2
[10] = system: Escherichia coli; test: Inhibition of ribosomal subunit assembly in Escherichia coli assessed as accumulation of partially processed 23S rRNA in 30S, 40S and 50S fractions at 100 ug/ml after 2 hrs by primer extension analysis at 25 degC; format: functional, organism-based; outline: as §2
[11] = system: Escherichia coli; test: Inhibition of ribosomal subunit assembly in Escherichia coli assessed as retardation of 16S rRNA processing at 100 ug/ml after 1 hr by primer extension analysis at 37 degC; format: functional, organism-based; outline: as §2
[12] = system: Escherichia coli; test: Inhibition of ribosomal subunit assembly in Escherichia coli assessed as retardation of 16S rRNA processing at 7 ug/ml after 1 hr by primer extension analysis at 37 degC; format: functional, organism-based; outline: as §2
[13] = system: Escherichia coli; test: Inhibition of ribosomal subunit assembly in Escherichia coli assessed as retardation of 16S rRNA processing at 7 ug/ml after 2 hrs by primer extension analysis at 25 degC; format: functional, organism-based; outline: as §2
[14] = system: Escherichia coli; test: Inhibition of ribosomal subunit assembly in Escherichia coli assessed as retardation of 16S rRNA processing at 100 ug/ml after 2 hrs by primer extension analysis at 25 degC; format: functional, organism-based; outline: as §2
[15] = system: Escherichia coli; test: Inhibition of ribosomal subunit assembly in Escherichia coli assessed as reduction in mature 23S rRNA at 7 ug/ml; format: functional
[16] = system: Escherichia coli; test: Inhibition of ribosomal subunit assembly in Escherichia coli assessed as accumulation of assembly-deffective particles between 50S and 20S regions after 10 mins by sucrose gradient fractionation; format: functional, organism-based
Outline: (§3)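 Cells grown at 37°C in tryptone/yeast extract/NaCl to A600 0.2, then exposed to erythromycin (final 100 μg/ml) or chloramphenicol (final 7 μg/ml). After 5, 10 or 60 min, pulsed 5 min with [3H]uridine, 2 μCi per 50 ml; some samples chased 5 min with rifampin, final 500 μg/ml. Sucrose gradients cut into 40 fractions; TCA-precipitable radioactivity counted by scintillation.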

[17] = system: Escherichia coli; test: Inhibition of ribosomal subunit assembly in Escherichia coli assessed as accumulation of assembly-deffective particles between 50S and 20S regions after 60 mins by sucrose gradient fractionation; format: functional, organism-based; outline: as §3
[18] = system: Escherichia coli; test: Antimicrobial activity against Escherichia coli at 7 ug/ml after 8 hrs; format: functional
Outline: (§4)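 E. coli MG1655 culture growth followed by optical density over 8 h, with the drug-treated culture expressed relative to an untreated control culture.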

[19] = system: Escherichia coli; test: Inhibition of large ribosomal subunit assembly in Escherichia coli assessed as accumulation of 23S rRNA in 70S and 50S fractions at 100 ug/ml after 2 hrs by sucrose gradient fractionation at 25 degC; format: functional, organism-based; outline: as §1
[20] = system: Escherichia coli; test: Inhibition of large ribosomal subunit assembly in Escherichia coli assessed as accumulation of 23S rRNA in 40S fraction at 100 ug/ml after 2 hrs by sucrose gradient fractionation at 25 degC; format: functional, organism-based; outline: as §1
[21] = system: Escherichia coli; test: Inhibition of small ribosomal subunit assembly in Escherichia coli assessed as accumulation of 16S rRNA at 100 ug/ml after 2 hrs by sucrose gradient fractionation at 25 degC; format: functional, organism-based; outline: as §1
[22] = system: Escherichia coli; test: Inhibition of large ribosomal subunit assembly in Escherichia coli assessed as accumulation of 23S rRNA in 70S and 50S fractions at 100 ug/ml after 1 hr by sucrose gradient fractionation at 37 degC; format: functional, organism-based; outline: as §1
[23] = system: Escherichia coli; test: Inhibition of large ribosomal subunit assembly in Escherichia coli assessed as accumulation of 23S rRNA in 40S fraction at 100 ug/ml after 1 hr by sucrose gradient fractionation at 37 degC; format: functional, organism-based; outline: as §1
[24] = system: Escherichia coli; test: Inhibition of small ribosomal subunit assembly in Escherichia coli assessed as accumulation of 16S rRNA at 100 ug/ml after 1 hr by sucrose gradient fractionation at 37 degC; format: functional, organism-based; outline: as §1
[25] = system: Escherichia coli; test: Inhibition of ribosomal subunit assembly in Escherichia coli assessed as reduction in mature 23S rRNA at 100 ug/ml; format: functional
[26] = system: Escherichia coli; test: Inhibition of ribosomal subunit assembly in Escherichia coli assessed as reduction in mature 23S rRNA at 7 ug/ml in presence of E-peptide; format: functional
[27] = system: Staphylococcus aureus; test: Antimicrobial activity against Staphylococcus aureus UCN18 with A2059G mutation in rrl allele; format: functional
Outline: (§5)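 Clinical S. aureus isolates carrying rRNA operon mutations: UCN14 has A2058T in 4 of 5 rrl alleles, UCN17 has A2058G in 4 of 6, and UCN18 has A2059G in 3 of 5. MIC was determined for erythromycin by microbroth dilution in 96-well plates.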

[28] = system: Staphylococcus aureus; test: Antimicrobial activity against Staphylococcus aureus UCN14 with A2058T mutation in rrl allele; format: functional; outline: as §5
[29] = system: Staphylococcus aureus; test: Antimicrobial activity against Staphylococcus aureus UCN17 with A2058G mutation in rrl allele; format: functional; outline: as §5
[30] = system: Escherichia coli; test: Antimicrobial activity against Escherichia coli at 100 ug/ml after 8 hrs; format: functional; outline: as §4

Compound	inhibition [7]	inhibition [8]	inhibition [9]	inhibition [10]	inhibition [11]	inhibition [12]	inhibition [13]	inhibition [14]	inhibition [16]	inhibition [17]	also measured
O=C(N[C@H](CO)[C@H](O)c1ccc([N+](=O)[O-])cc1)C(Cl)Cl [CHLORAMPHENICOL]	Active	Active	Active	Active	Active	Active	Active	Active	Active	Active	inhibition [1]: Active; inhibition [2]: Active; inhibition [3]: Active; inhibition [4]: Active; inhibition [5]: Active; inhibition [6]: Active; inhibition at 7 µg/mL [15]: 50%; Activity [18]: 70%
CC[C@H]1OC(=O)[C@H](C)[C@@H](O[C@H]2C[C@@](C)(OC)[C@@H](O)[C@H](C)O2)[C@H](C)[C@@H](O[C@@H]2O[C@H](C)C[C@H](N(C)C)[C@H]2O)[C@](C)(O)C[C@@H](C)C(=O)[C@H](C)[C@@H](O)[C@]1(C)O [ERYTHROMYCIN]	Active	Active	Active	Active	Active	Active	Active	Active	Active	Active	inhibition [19]: Active; inhibition [20]: Active; inhibition [21]: Active; inhibition [22]: Active; Activity [23]: Active; inhibition [24]: Active; inhibition at 100 µg/mL [25]: 30%; inhibition at 7 µg/mL [26]: 60%; MIC [27]: 512 µg/mL (≈ 698 µM); MIC [28]: 512 µg/mL (≈ 698 µM); MIC [29]: 512 µg/mL (≈ 698 µM); Activity [30]: 70%
